# According to ChEMBL document CHEMBL1629555, “Antimalarial activity of phenylthiazolyl-bearing hydroxamate-based histone deacetylase inhibitors” (Antimicrob Agents Chemother, 2008):
# Active and inactive are the calls of the source. The calls are words filed in the database; no cut-off is given here.
# Experiments:
# Plasmodium falciparum [1] = assay: Antimalarial activity against Plasmodium falciparum at 10 nM after 3.5 hrs; assay type: functional, organism-based
# Procedure, shortened: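 Infected erythrocytes were exposed to compound for 3.5 h, washed, and returned to culture. Parasite growth was compared with matched controls after 48 h.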
# Mus musculus [2] = assay: Toxicity in Plasmodium berghei-infected mouse assessed as mortality at split dose of 40 mg/kg/day, po for 3 days; assay type: organism-based; design: route oral; conditions: in vivo, 72 h
# Plasmodium falciparum [3] = assay: Antimalarial activity against drug-resistant Plasmodium falciparum TM90C2A; assay type: functional, organism-based
# Plasmodium berghei [4] = assay: Antimalarial activity against Plasmodium berghei infected in mouse assessed as parasitemia level at 160 mg/kg/day for 3 days measured on day 3 (reference value: 0.46%); assay type: functional
# Procedure, shortened: (§1)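 Mice were infected ip with 10^6 P. berghei-parasitized erythrocytes. The compound was given orally once daily on days 3, 4 and 5 post-infection in hydroxyethylcellulose-Tween 20 vehicle, alone or together with chloroquine, with 5 mice per dose group. Parasitemia (%) was read on days 3 and 6, and cures were counted as animals cured out of 5.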
# Plasmodium berghei [5] = assay: Antimalarial activity against Plasmodium berghei infected in mouse assessed as parasitemia level at 160 mg/kg/day for 3 days measured on day 6 (reference value: 37%); assay type: functional; procedure, shortened: as §1
# Plasmodium falciparum [6] = assay: Antimicrobial activity against Plasmodium falciparum W2 at […] in presence of artemisinin; assay type: functional
# Procedure, shortened: (§2)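 In vitro fixed-ratio isobologram using a SYBR green I fluorescence assay. […] IC50s were standardized and FIC50 and ΣFIC50 calculated by the Berenbaum method. Reported as the average ΣFIC across dilutions or the average maximum ΣFIC, from at least 2 experiments.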
# Mus musculus [7] = assay: Toxicity in Plasmodium berghei-infected mouse assessed as mortality at single dose of 40 mg/kg/day, po for 3 days; assay type: organism-based; design: route oral; conditions: in vivo, 72 h
# Plasmodium berghei [8] = assay: Antimalarial activity against Plasmodium berghei infected in mouse assessed as parasitemia level at 320 mg/kg/day for 3 days measured on day 6 (reference value: 37%); assay type: functional; procedure, shortened: as §1
# Plasmodium berghei [9] = assay: Antimalarial activity against Plasmodium berghei infected in mouse assessed as effect on cure rate at 130 mg/kg/day, po for 7 days; assay type: functional, organism-based
# Procedure, shortened: (§3)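 Mice were infected ip with 10^6 P. berghei-parasitized erythrocytes. The compound was given in hydroxyethylcellulose-Tween 20 vehicle, 5 mice per group, starting on day 3 post-infection. Regimens were once-daily or split daily oral doses over 3 days, subcutaneous dosing, or dosing over 7 days. Read-outs were posttreatment parasitemia on day 6 as a fraction of controls and the number of mice cured.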
# Plasmodium berghei [10] = assay: Antimalarial activity against Plasmodium berghei infected in mouse assessed as parasitemia level at 12.8 mg/kg/day for 3 days measured on day 6 in presence of 16 mg/kg/day chloroquine (reference value: 37%); assay type: functional; procedure, shortened: as §1
# Plasmodium berghei [11] = assay: Antimalarial activity against Plasmodium berghei infected in mouse assessed as effect on curate rate at split dose of 40 mg/kg/day, po for 3 days; assay type: functional, organism-based; procedure, shortened: as §3
# [12] = Tmax in ICR mouse at 50 mg/kg/day, po by LC/MS analysis; assay type: ADME, organism-based; design: route oral; conditions: in vivo
# Procedure, shortened: (§4)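 Male ICR mice, 8 weeks old, got one 50 mg/kg dose either orally or subcutaneously, with three groups of six mice per route. One mouse per group was killed at 15, 30 and 60 min and at 3, 6 and 24 h. Plasma was deproteinized with 2 volumes of acetonitrile and analysed by LC-MS/MS on a C18 column against 0–500 ng/ml standards, with parent and acid metabolite measured in the same sample. Each six-mouse group was treated as one "animal" and fitted to a two-compartment model. AUC was taken by the linear trapezoidal rule extrapolated to infinity, and Cmax and Tmax were read per "animal".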
# Plasmodium berghei [13] = assay: Antimalarial activity against Plasmodium berghei infected in mouse assessed as parasitemia level at 52 mg/kg/day for 3 days measured on day 6 in presence of 64 mg/kg/day chloroquine; assay type: functional; procedure, shortened: as §1
# Plasmodium falciparum [14] = assay: Antimalarial activity against drug-resistant Plasmodium falciparum TM91C235; assay type: functional, organism-based
# [15] = Half life in ICR mouse at 50 mg/kg/day, sc by LC/MS analysis; assay type: ADME, organism-based; design: route subcutaneous; conditions: in vivo; procedure, shortened: as §4
# Plasmodium falciparum [16] = assay: Antimicrobial activity against Plasmodium falciparum D6 infected in Aotus lemurinus lemurinus monkey at […] in presence of mefloquine; assay type: functional
# Plasmodium berghei [17] = assay: Antimalarial activity against Plasmodium berghei infected in mouse assessed as effect on cure rate at 32 mg/kg/day for 3 days measured on day 6 in presence of 3.6 mg/kg/day chloroquine; assay type: functional, organism-based; procedure, shortened: as §1
# Plasmodium berghei [18] = assay: Antimalarial activity against Plasmodium berghei infected in mouse assessed as effect on cure rate at single dose of 80 mg/kg/day, po for 3 days; assay type: functional, organism-based; procedure, shortened: as §3
# Plasmodium falciparum [19] = assay: Antimicrobial activity against Plasmodium falciparum D6 infected in Aotus lemurinus lemurinus monkey at […] in presence of artemisinin; assay type: functional
# Plasmodium falciparum [20] = assay: Antimalarial activity against Plasmodium falciparum infected in mouse RAW264.7 cells; assay type: functional, organism-based
# Plasmodium falciparum [21] = assay: Antimicrobial activity against Plasmodium falciparum W2 at […] in presence of mefloquine; assay type: functional; procedure, shortened: as §2
# [22] = Cytotoxicity against mouse RAW264.7 cells by MTT assay; assay type: cell-based; conditions: read-out: LD50 (the source's name)
# Procedure, shortened: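 LC50 in RAW macrophages was determined by MTT assay, given as the mean of 2–4 experiments with range. Selectivity index = RAW LC50 / lowest P. falciparum IC50.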
# [23] = Cytotoxicity against african green monkey Vero cells by MTT assay; assay type: cell-based; conditions: chlorocebus sabaeus, read-out: LC50 (the source's name)
# Plasmodium berghei [24] = assay: Antimalarial activity against Plasmodium berghei infected in mouse assessed as parasitemia level at 320 mg/kg/day for 3 days measured on day 3 (reference value: 0.46%); assay type: functional; procedure, shortened: as §1
# Plasmodium berghei [25] = assay: Antimalarial activity against Plasmodium berghei infected in mouse assessed as parasitemia level at 160 mg/kg/day for 3 days measured on day 6 in presence of 2 mg/kg/day chloroquine (reference value: 37%); assay type: functional; procedure, shortened: as §1
# Plasmodium berghei [26] = assay: Antimalarial activity against Plasmodium berghei infected in mouse assessed as parasitemia level at single dose of 80 mg/kg/day, po for 3 days measured on day 6 relative to control; assay type: functional
# Procedure, shortened: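 Mice infected intraperitoneally with 10^6 P. berghei-parasitized erythrocytes. Drug given orally once daily on days 3, 4 and 5 post-infection in hydroxyethylcellulose-Tween 20 vehicle, 5 mice per dose group. Parasitemia measured on day 6 and expressed as a fraction of untreated control parasitemia.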
# Plasmodium berghei [27] = assay: Antimalarial activity against Plasmodium berghei infected in mouse assessed as parasitemia level at split dose of 130 mg/kg/day, po for 7 days measured on day 6 relative to control; assay type: functional
# Plasmodium berghei [28] = assay: Antimalarial activity against Plasmodium berghei infected in mouse assessed as effect on cure rate at 52 mg/kg/day for 3 days measured on day 6 in presence of 64 mg/kg/day chloroquine; assay type: functional, organism-based; procedure, shortened: as §1
# Plasmodium berghei [29] = assay: Antimalarial activity against Plasmodium berghei infected in mouse assessed as effect on cure rate at 12.8 mg/kg/day for 3 days measured on day 6 in presence of 16 mg/kg/day chloroquine; assay type: functional, organism-based; procedure, shortened: as §1
# Mus musculus [30] = assay: Toxicity in Plasmodium berghei-infected mouse assessed as mortality at split dose of 130 mg/kg/day, sc for 3 days measured on day 5; assay type: organism-based; design: route subcutaneous; conditions: in vivo, 72 h
# Plasmodium berghei [31] = assay: Antimalarial activity against Plasmodium berghei infected in mouse assessed as parasitemia level at 3.2 mg/kg/day for 3 days measured on day 6 in presence of 4 mg/kg/day chloroquine (reference value: 37%); assay type: functional
# Plasmodium berghei [32] = assay: Antimalarial activity against Plasmodium berghei infected in mouse assessed as effect on cure rate at 160 mg/kg/day for 3 days; assay type: functional, organism-based; procedure, shortened: as §1
compound,measurement,setting,value
Nc1cccc(-c2csc(NC(=O)CCCCCCC(=O)NO)n2)c1,Activity,Plasmodium falciparum [1],Active
same,Activity,Mus musculus [2],Non-toxic
same,IC50,Plasmodium falciparum [3],0.6 nM
same,Activity,Plasmodium berghei [4],0.64%
same,Activity,Plasmodium berghei [5],8.8%
same,fractional inhibitory concentration index (FICI),Plasmodium falciparum [6],2.1
same,Activity,Mus musculus [7],Non-toxic
same,Activity,Plasmodium berghei [8],0.107%
same,Activity,Plasmodium berghei [9],inactive
same,Activity,Plasmodium berghei [10],0%
same,Activity,Plasmodium berghei [11],inactive
same,Tmax,[12],0.83 h
same,Activity,Plasmodium berghei [13],0%
same,IC50,Plasmodium falciparum [14],1.5 nM
same,half-life,[15],8.5 h
same,fractional inhibitory concentration index (FICI),Plasmodium falciparum [16],2.2
same,Activity,Plasmodium berghei [17],inactive
same,Activity,Plasmodium berghei [18],inactive
same,fractional inhibitory concentration index (FICI),Plasmodium falciparum [19],2.1
same,IC50,Plasmodium falciparum [20],0.59 nM
same,fractional inhibitory concentration index (FICI),Plasmodium falciparum [21],2.1
same,CC50,[22],600 nM
same,CC50,[23],950 nM
same,Activity,Plasmodium berghei [24],0.52%
same,Activity,Plasmodium berghei [25],0.36%
same,fold change (FC),Plasmodium berghei [26],0.096
same,fold change (FC),Plasmodium berghei [27],0.01
same,Activity,Plasmodium berghei [28],inactive
same,Activity,Plasmodium berghei [29],inactive
same,Activity,Mus musculus [30],Toxic
same,Activity,Plasmodium berghei [31],0.029%
same,Activity,Plasmodium berghei [32],inactive
